Reference: ChEMBL document CHEMBL4145451, “1,3,5-triazaspiro[5.5]undeca-2,4-dienes as selective Mycobacterium tuberculosis dihydrofolate reductase inhibitors with potent whole cell activity” (Eur J Med Chem, 2018)

Assays:
[1] = test system: Mycobacterium tuberculosis; assay: Ratio of MIC90 for Mycobacterium bovis BCG over-expressing DHFR to MIC90 for Mycobacterium bovis BCG; format: functional, variant bovis BCG
[2] = test system: Mycobacterium tuberculosis; assay: Antimycobacterial activity against Mycobacterium bovis BCG after 10 days by broth dilution method; format: functional; conditions: variant bovis BCG, 240 h
Summary of the method: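 Broth microdilution. Mid-log cultures (OD600 0.4–0.6) were diluted and added to 2-fold serial compound dilutions in DMSO, giving a final 5 × 10^5 CFU/mL in 7H9-albumin-dextrose-catalase-glycerol-Tween 80. Plates were sealed and incubated at 37 °C for 10 days with shaking at 80 rpm. OD600 was read; MIC50 and MIC90 are the lowest concentrations giving 50% and 90% growth inhibition. Rifampicin and DMSO served as controls. Means of 3 independent experiments.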

[3] = test system: Mycobacterium tuberculosis; assay: Antimycobacterial activity against Mycobacterium bovis BCG at 25 uM after 10 days by broth dilution method relative to control; format: functional, variant bovis BCG

Nc1ccc(C(=O)O)c(O)c1 [AMINOSALICYLIC ACID]
Ratio [1]: 16

Cl.NC1=NC2(CCCCC2)N(c2ccc(OCc3cn(Cc4ccccc4)nn3)cc2)C(N)=N1
MIC50 [2]: 19.2 µM
MIC90 [2]: > 100 µM
Activity [3]: 61.7%

Cl.NC1=NC2(CCCCC2)N(Cc2cn(CCc3ccccc3)nn2)C(N)=N1
Activity [3]: 4.7%

Cl.NC1=NC2(CCCCC2)N(c2ccc(OCc3cn(CCc4ccccc4)nn3)cc2)C(N)=N1
Activity [3]: 25.6%

Cl.NC1=NC2(CCCCC2)N(Cc2cn(CCCOc3ccc4ccc(=O)oc4c3)nn2)C(N)=N1
Activity [3]: 7.8%

Cl.NC1=NC2(CCCCC2)N(c2ccc(OCc3cn(CCOc4ccc5ccc(=O)oc5c4)nn3)cc2)C(N)=N1
MIC50 [2]: 0.2 µM
MIC90 [2]: 1.56 µM
Activity [3]: 84.8%

Cl.NC1=NC2(CCCCC2)N(c2ccc(OCc3cn(CCCCOc4ccc5ccc(=O)oc5c4)nn3)cc2)C(N)=N1
MIC50 [2]: 0.01 to 0.02 µM
MIC90 [2]: 0.1 µM
Ratio [1]: 25 - 30
Activity [3]: 92.1%

Cl.NC1=NC2(CCCCC2)N(Cc2cn(CCCc3ccccc3)nn2)C(N)=N1
Activity [3]: 5.4%

Cl.NC1=NC2(CCCCC2)N(Cc2cn(CC(=O)c3ccccc3)nn2)C(N)=N1
Activity [3]: 3.4%

Cl.NC1=NC2(CCCCC2)N(Cc2cn(Cc3ccccc3)nn2)C(N)=N1
Activity [3]: 4.5%

Cl.NC1=NC2(CCCCC2)N(Cc2cn(CCCCCOc3ccc4oc(=O)ccc4c3)nn2)C(N)=N1
Activity [3]: 6.7%

Cl.NC1=NC2(CCCCC2)N(c2ccc(OCc3cn(CCCOc4ccc5ccc(=O)oc5c4)nn3)cc2)C(N)=N1
MIC50 [2]: 0.02 µM
MIC90 [2]: 0.2 µM
Ratio [1]: 25 - 30
Activity [3]: 88.4%

Cl.NC1=NC2(CCCCC2)N(c2ccc(OCc3cn(CC(=O)c4ccccc4)nn3)cc2)C(N)=N1
Activity [3]: 12.8%

Cl.NC1=NC2(CCCCC2)N(Cc2cn(CCOc3ccc4ccc(=O)oc4c3)nn2)C(N)=N1
Activity [3]: 5.8%

Cl.NC1=NC2(CCCCC2)N(c2ccc(OCc3cn(CCCc4ccccc4)nn3)cc2)C(N)=N1
MIC50 [2]: 20.7 µM
MIC90 [2]: > 100 µM
Activity [3]: 67.8%
